According to ChEMBL document CHEMBL3877325, “Novel salicylanilides from 4,5-dihalogenated salicylic acids: Synthesis, antimicrobial activity and cytotoxicity” (Bioorg Med Chem, 2017):
In brackets after ≈: the same amount, converted by molar mass.

Experiments:
[1] = Selectivity index, ratio of IC50 for human HepG2 cells to MIC for Mycobacterium tuberculosis H37Rv after 21 days; type: toxicity, cell-based; settings: HepG2 cells versus Mycobacterium tuberculosis H37Rv, read-out: Selectivity Index
Outline: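 HepG2 cells (passages 33-37) seeded at 1 × 10^4 per well and treated next day with 0.1–100 µM in triplicate. After 24 h at 37 °C, 5% CO2, MTS reagent added for 2 h and absorbance read at 490 nm. IC50 taken from viability relative to untreated control, then divided by the 21-day H37Rv MIC.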

Mycobacterium kansasii [2] = experiment: Antimycobacterial activity against Mycobacterium kansasii isolate 6509/96 after 7 days by micromethod; type: functional; settings: isolate 6509/96, 168 h
Outline: (§1)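 MIC in Šula's semisynthetic medium at 37 °C, read after 7, 14 and 21 days. Inoculum is strain dilution 10^-4; 235/80 is a collection strain and 6509/96 a clinical isolate. Compounds are added as DMSO solutions at 500, 250, 125, 62.5, 32, 16, 8, 4, 2, 1 and 0.5 µM. INH (in sterile water) and PAS are the reference drugs.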

Mycobacterium avium [3] = experiment: Antimycobacterial activity against Mycobacterium avium My 330/80 after 14 days by micromethod; type: functional; settings: My 330/80, 336 h
Outline: (§2)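 M. avium My 330/80 (collection strain) inoculated at 10^-5 dilution into Šula's semisynthetic medium. Compounds added from DMSO solutions at 500, 250, 125, 62.5, 32, 16, 8, 4, 2, 1 and 0.5 µM. MIC determined by micromethod at 37 °C, read after 14 and 21 days.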

Mycobacterium kansasii [4] = experiment: Antimycobacterial activity against Mycobacterium kansasii isolate 6509/96 after 14 days by micromethod; type: functional; settings: isolate 6509/96, 336 h; outline: as §1
[5] = tested on: Mycobacterium tuberculosis; experiment: Antimycobacterial activity against Mycobacterium tuberculosis H37Rv My 331/88 after 14 days by micromethod; type: functional; settings: H37Rv My 331/88, 336 h
Outline: (§3)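 MIC micromethod in Šula's semisynthetic medium at 37 °C, read after 14 and 21 days. Compounds added as DMSO solutions at 500 down to 0.5 µM (twofold-type series: 500, 250, 125, 62.5, 32, 16, 8, 4, 2, 1, 0.5 µM). Isoniazid standard given in sterile water.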

Mycobacterium avium [6] = experiment: Antimycobacterial activity against Mycobacterium avium My 330/80 after 21 days by micromethod; type: functional; settings: My 330/80, 504 h; outline: as §2
Mycobacterium kansasii [7] = experiment: Antimycobacterial activity against Mycobacterium kansasii isolate 235/80 after 7 days by micromethod; type: functional; settings: isolate 235/80, 168 h; outline: as §1
Mycobacterium kansasii [8] = experiment: Antimycobacterial activity against Mycobacterium kansasii isolate 235/80 after 21 days by micromethod; type: functional; settings: isolate 235/80, 504 h; outline: as §1
[9] = Cytotoxicity against human HepG2 cells assessed as reduction in cell viability after 24 hrs by MTS assay; type: toxicity, cell-based
Outline: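 HepG2 cells (passages 33-37) are grown in MEM with 10% FBS, L-glutamine and non-essential amino acids. They are seeded at 1 × 10^4 cells/well and treated next day with 0.1-100 µM in triplicate for 24 h at 37 °C, 5% CO2. MTS reagent is added for 2 h and A490 read.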

Mycobacterium kansasii [10] = experiment: Antimycobacterial activity against Mycobacterium kansasii isolate 235/80 after 14 days by micromethod; type: functional; settings: isolate 235/80, 336 h; outline: as §1
Mycobacterium kansasii [11] = experiment: Antimycobacterial activity against Mycobacterium kansasii isolate 6509/96 after 21 days by micromethod; type: functional; settings: isolate 6509/96, 504 h; outline: as §1
[12] = tested on: Mycobacterium tuberculosis; experiment: Antimycobacterial activity against Mycobacterium tuberculosis H37Rv My 331/88 after 21 days by micromethod; type: functional; settings: H37Rv My 331/88, 504 h; outline: as §3

Row | Compound | selectivity ratio at 504 h [1] | MIC (Mycobacterium kansasii [2]) | MIC (Mycobacterium avium [3]) | MIC (Mycobacterium kansasii [4]) | MIC [5] | MIC (Mycobacterium avium [6]) | MIC (Mycobacterium kansasii [7]) | MIC (Mycobacterium kansasii [8]) | IC50 at 24 h [9] | MIC (Mycobacterium kansasii [10]) | MIC (Mycobacterium kansasii [11]) | MIC [12]
1 | O=C(Nc1ccc(Cl)c(Cl)c1)c1ccc(Cl)cc1O | 0.56 | 4 µM (≈ 1.27 µg/mL) | 16 µM (≈ 5.07 µg/mL) | 4 µM (≈ 1.27 µg/mL) | 4 µM (≈ 1.27 µg/mL) | 16 µM (≈ 5.07 µg/mL) | 4 µM (≈ 1.27 µg/mL) | 8 µM (≈ 2.53 µg/mL) | 2.23 µM | 8 µM (≈ 2.53 µg/mL) | 8 µM (≈ 2.53 µg/mL) | 4 µM (≈ 1.27 µg/mL)
2 | O=C(Nc1ccc(Br)cc1)c1ccc(Cl)cc1O | 0.81 | 4 µM (≈ 1.31 µg/mL) | 16 µM (≈ 5.23 µg/mL) | 8 µM (≈ 2.61 µg/mL) | 4 µM (≈ 1.31 µg/mL) | 16 µM (≈ 5.23 µg/mL) | 4 µM (≈ 1.31 µg/mL) | 4 µM (≈ 1.31 µg/mL) | 3.24 µM | 4 µM (≈ 1.31 µg/mL) | 8 µM (≈ 2.61 µg/mL) | 4 µM (≈ 1.31 µg/mL)
3 | O=C(Nc1ccc(C(F)(F)F)cc1)c1ccc(Cl)cc1O | 0.66 | 2 µM (≈ 0.631 µg/mL) | 8 µM (≈ 2.53 µg/mL) | 2 µM (≈ 0.631 µg/mL) | 4 µM (≈ 1.26 µg/mL) | 8 µM (≈ 2.53 µg/mL) | 2 µM (≈ 0.631 µg/mL) | 4 µM (≈ 1.26 µg/mL) | 2.64 µM | 4 µM (≈ 1.26 µg/mL) | 4 µM (≈ 1.26 µg/mL) | 4 µM (≈ 1.26 µg/mL)
4 | O=C(Nc1ccc(Br)cc1)c1cc(Cl)ccc1O | 0.2 | 4 µM (≈ 1.31 µg/mL) | 8 µM (≈ 2.61 µg/mL) | 8 µM (≈ 2.61 µg/mL) | 8 µM (≈ 2.61 µg/mL) | 8 µM (≈ 2.61 µg/mL) | 4 µM (≈ 1.31 µg/mL) | 4 µM (≈ 1.31 µg/mL) | 3.14 µM | 4 µM (≈ 1.31 µg/mL) | 8 µM (≈ 2.61 µg/mL) | 16 µM (≈ 5.23 µg/mL)
5 | O=C(Nc1ccc(C(F)(F)F)cc1)c1cc(Cl)ccc1O | – | 2 µM (≈ 0.631 µg/mL) | 8 µM (≈ 2.53 µg/mL) | 2 µM (≈ 0.631 µg/mL) | 2 µM (≈ 0.631 µg/mL) | 8 µM (≈ 2.53 µg/mL) | 1 µM (≈ 0.316 µg/mL) | 1 µM (≈ 0.316 µg/mL) | – | 1 µM (≈ 0.316 µg/mL) | 2 µM (≈ 0.631 µg/mL) | 2 µM (≈ 0.631 µg/mL)
6 | O=C(Nc1cc(C(F)(F)F)cc(C(F)(F)F)c1)c1cc(Br)ccc1O | 3.4 | 4 µM (≈ 1.71 µg/mL) | 16 µM (≈ 6.85 µg/mL) | 8 µM (≈ 3.43 µg/mL) | 2 µM (≈ 0.856 µg/mL) | 16 µM (≈ 6.85 µg/mL) | 4 µM (≈ 1.71 µg/mL) | 8 µM (≈ 3.43 µg/mL) | 7.8 µM | 8 µM (≈ 3.43 µg/mL) | 8 µM (≈ 3.43 µg/mL) | 2 µM (≈ 0.856 µg/mL)
7 | O=C(Nc1cc(C(F)(F)F)cc(C(F)(F)F)c1)c1ccc(Cl)cc1O | 2.39 | 8 µM (≈ 3.07 µg/mL) | 16 µM (≈ 6.14 µg/mL) | 8 µM (≈ 3.07 µg/mL) | 4 µM (≈ 1.53 µg/mL) | 16 µM (≈ 6.14 µg/mL) | 8 µM (≈ 3.07 µg/mL) | 16 µM (≈ 6.14 µg/mL) | 9.55 µM | 8 µM (≈ 3.07 µg/mL) | 8 µM (≈ 3.07 µg/mL) | 4 µM (≈ 1.53 µg/mL)
8 | O=C(Nc1ccc(C(F)(F)F)cc1)c1cc(Br)ccc1O | 1.81 | 2 µM (≈ 0.72 µg/mL) | 1 µM (≈ 0.36 µg/mL) | 4 µM (≈ 1.44 µg/mL) | 1 µM (≈ 0.36 µg/mL) | 1 µM (≈ 0.36 µg/mL) | 2 µM (≈ 0.72 µg/mL) | 4 µM (≈ 1.44 µg/mL) | 1.81 µM | 2 µM (≈ 0.72 µg/mL) | 4 µM (≈ 1.44 µg/mL) | 1 µM (≈ 0.36 µg/mL)
9 | O=C(Nc1ccc(Cl)c(Cl)c1)c1cc(Br)ccc1O | 7.87 | 2 µM (≈ 0.722 µg/mL) | 8 µM (≈ 2.89 µg/mL) | 2 µM (≈ 0.722 µg/mL) | 4 µM (≈ 1.44 µg/mL) | 8 µM (≈ 2.89 µg/mL) | 8 µM (≈ 2.89 µg/mL) | 8 µM (≈ 2.89 µg/mL) | 31.5 µM | 8 µM (≈ 2.89 µg/mL) | 4 µM (≈ 1.44 µg/mL) | 4 µM (≈ 1.44 µg/mL)
10 | O=C(Nc1ccc(C(F)(F)F)cc1)c1ccc(Br)cc1O | 7.52 | 2 µM (≈ 0.72 µg/mL) | 8 µM (≈ 2.88 µg/mL) | 4 µM (≈ 1.44 µg/mL) | 1 µM (≈ 0.36 µg/mL) | 8 µM (≈ 2.88 µg/mL) | 2 µM (≈ 0.72 µg/mL) | 4 µM (≈ 1.44 µg/mL) | 15 µM | 2 µM (≈ 0.72 µg/mL) | 4 µM (≈ 1.44 µg/mL) | 2 µM (≈ 0.72 µg/mL)
11 | O=C(Nc1ccc(Br)cc1)c1ccc(Br)cc1O | 1.9 | 8 µM (≈ 2.97 µg/mL) | 16 µM (≈ 5.94 µg/mL) | 8 µM (≈ 2.97 µg/mL) | 2 µM (≈ 0.742 µg/mL) | 16 µM (≈ 5.94 µg/mL) | 4 µM (≈ 1.48 µg/mL) | 8 µM (≈ 2.97 µg/mL) | 7.59 µM | 8 µM (≈ 2.97 µg/mL) | 8 µM (≈ 2.97 µg/mL) | 4 µM (≈ 1.48 µg/mL)
